Legend:
SF-539 [1] = assay: Compound was tested for its cytotoxicity against CNS SF-539 Human cancer cell line; format: functional
How it was run: (§1)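 GI50 = concentration giving 50% growth inhibition, from a screen of about 55 human cancer cell lines over a 10^-8 to 10^-4 M test range. Values come from two determinations where a population standard deviation is shown, otherwise from single determinations.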

[2] = target: T1, DNA topoisomerase 1 (Homo sapiens) (UniProt P11387); assay: The activity was examined against DNA topoisomerase I mediated DNA cleavage using 3'-End-labelled 161 BP plasmid DNA; 0 indicates inactive
T1 sequence (whole entry): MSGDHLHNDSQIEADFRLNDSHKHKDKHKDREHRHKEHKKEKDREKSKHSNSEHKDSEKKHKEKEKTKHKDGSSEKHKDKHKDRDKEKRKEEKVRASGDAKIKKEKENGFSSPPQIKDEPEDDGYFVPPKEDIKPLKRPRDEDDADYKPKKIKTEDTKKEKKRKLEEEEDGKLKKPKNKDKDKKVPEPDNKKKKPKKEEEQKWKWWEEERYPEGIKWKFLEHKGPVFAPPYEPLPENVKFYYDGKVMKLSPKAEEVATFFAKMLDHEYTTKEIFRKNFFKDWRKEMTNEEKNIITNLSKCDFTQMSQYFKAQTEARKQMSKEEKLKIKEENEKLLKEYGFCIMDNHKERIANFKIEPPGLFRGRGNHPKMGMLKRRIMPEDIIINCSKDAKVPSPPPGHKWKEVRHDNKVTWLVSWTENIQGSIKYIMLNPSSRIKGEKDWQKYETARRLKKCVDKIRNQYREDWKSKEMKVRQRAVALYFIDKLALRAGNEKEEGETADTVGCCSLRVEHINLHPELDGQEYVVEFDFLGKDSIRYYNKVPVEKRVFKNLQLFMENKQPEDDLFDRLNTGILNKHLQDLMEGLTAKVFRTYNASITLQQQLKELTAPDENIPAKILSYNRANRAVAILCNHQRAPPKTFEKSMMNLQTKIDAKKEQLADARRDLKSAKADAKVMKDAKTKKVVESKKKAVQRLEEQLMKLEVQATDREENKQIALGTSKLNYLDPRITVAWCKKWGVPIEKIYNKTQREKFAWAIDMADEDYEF
How it was run: (§2)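 A 161 bp PvuII–HindIII fragment of pBluescript SK(–) was 3'-end-labeled at the HindIII site with [α-32P]dCTP by Klenow fill-in. About 50 000 dpm per reaction was incubated with top1 and drug (0.1–300 μM) at 30 °C for 30 min, then stopped with 0.5% SDS (final). Products were run on 16% polyacrylamide/7 M urea gels at 51 °C and imaged by phosphorimager.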

DU-145 [3] = assay: Compound was tested for its cytotoxicity against prostate DU-145 Human cancer cell line; format: functional; how it was run: as §1
HOP-62 = assay: Cytotoxicity against lung HOP-62 human cancer cell line.; format: functional; how it was run: as §1
HCT-116 = assay: Cytotoxicity against colon HCT116 human cancer cell line.; format: functional; how it was run: as §1
MDA-MB-435 = assay: In vitro cytotoxicity against MDA-MB-435 (Human breast cancer) cell line.; format: functional; how it was run: as §1
OVCAR-3 = assay: Cytotoxicity against ovarian OVCAR-3 human cancer cell line.; format: functional; how it was run: as §1
SN12C = assay: In vitro cytotoxicity against SN12C (Human renal cancer) cell line.; format: functional; how it was run: as §1
UACC-62 = assay: In vitro cytotoxicity against UACC-62 (Human melanoma) cell line.; format: functional; how it was run: as §1
DU-145 [4] = assay: Cytotoxicity against prostate DU-145 human cancer cell line.; format: functional; how it was run: as §1
[5] = target: T1, DNA topoisomerase 1 (Homo sapiens); assay: The activity was examined against DNA topoisomerase I mediated DNA cleavage using 3'-End-labelled 161 BP plasmid DNA. 0 indicates inactive; how it was run: as §2
SF-539 [6] = assay: Compound was tested for its cytotoxicity against CNS SF-539 Human cancer cell line
SF-539 [7] = assay: Compound was tested for its cytotoxicity against CNS SF-539 cell line; format: functional; details: Homo sapiens; how it was run: as §1
[8] = target: T1, DNA topoisomerase 1 (Homo sapiens); assay: The activity was examined against DNA topoisomerase I mediated DNA cleavage using 3''-End-labelled 161 BP plasmid DNA; + indicates between 20 and 50% of the activity 0f 1 uM camptothecin; how it was run: as §2

Compound | GI50 (SF-539 [1]) | Top1 cleavage activity [2] | GI50 (DU-145 [3]) | GI50 (HOP-62) | GI50 (HCT-116) | GI50 (MDA-MB-435) | GI50 (OVCAR-3) | GI50 (SN12C) | GI50 (UACC-62) | GI50 (DU-145 [4]) | Top1 cleavage activity [5] | GI50 (SF-539 [6]) | GI50 (SF-539 [7]) | Top1 cleavage activity [8]
Cn1c2c(c3ccccc3c1=O)C(=O)c1cc(OCc3ccccc3)c(OCc3ccccc3)cc1-2 | > 100 µM | 0 | > 100 µM | 72 µM | > 100 µM | > 100 µM | > 100 µM | 88 µM | 93 µM | – | – | – | – | –
COc1cc2c(c(OC)c1OC)C(=O)c1c-2n(C)c(=O)c2ccccc12 | – | – | – | 24 µM | – | – | > 100 µM | > 100 µM | – | > 100 µM | 0 | > 100 µM | – | –
O=C1c2ccccc2-c2c1c1ccccc1c(=O)n2CCCCO | – | – | – | 13 µM | 3.2 µM | > 100 µM | 74 µM | 7.4 µM | 4.4 µM | > 100 µM | – | – | 4.6 µM | 20-50% of the activity 0f 1 uM camptothecin
